Experimental data as given in ChEMBL document CHEMBL5247578, “Effective synthesis of benzimidazoles-imidazo[1,2-a]pyrazine conjugates: A comparative study of mono-and bis-benzimidazoles for antitumor activity” (Eur J Med Chem, 2019).

Assays:
OVCAR-3 = test: Antiproliferative activity against human OVCAR-3 cells assessed as cell growth at 0.00000001 M incubated for 48 hrs by SRB assay relative to control; assay type: functional; settings: dose 10 nM, read-out: Activity
TK-10 = test: Antiproliferative activity against human TK-10 cells assessed as cell growth at 0.000001 M incubated for 48 hrs by SRB assay relative to control; assay type: functional; settings: read-out: Activity
NCI/ADR-RES = test: Antiproliferative activity against human NCI/ADR-RES cells assessed as cell growth at 0.00000001 M incubated for 48 hrs by SRB assay relative to control; assay type: functional; settings: dose 10 nM, read-out: Activity
Malme-3M = test: Antiproliferative activity against human Malme-3M cells assessed as cell growth at 0.0001 M incubated for 48 hrs by SRB assay relative to control; assay type: functional; settings: read-out: Activity
SNB-75 = test: Antiproliferative activity against human SNB-75 cells assessed as cell growth at 0.00000001 M incubated for 48 hrs by SRB assay relative to control; assay type: functional; settings: dose 10 nM, read-out: Activity
BT-549 [1] = test: Antiproliferative activity against human BT-549 cells assessed as cell growth at 0.0001 M incubated for 48 hrs by SRB assay relative to control; assay type: functional; settings: read-out: Activity
In short: (§1)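 NCI-60 five-dose screen over 10^-4–10^-8 M (10-fold dilutions). Cells grown in RPMI 1640 with 5% FBS and 2 mM L-glutamine, seeded at 5,000–40,000 cells/well and preincubated 24 h. Drug from DMSO stock, 48 h at 37 °C, 5% CO2. Adherent cells TCA-fixed and stained with 0.4% SRB; A515 read. Percent growth = (Ti−Tz)/(C−Tz)×100, or (Ti−Tz)/Tz×100 when Ti<Tz.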

SK-MEL-28 = test: Antiproliferative activity against human SK-MEL-28 cells assessed as cell growth at 0.0000001 M incubated for 48 hrs by SRB assay relative to control; assay type: functional; settings: dose 100 nM, read-out: Activity
COLO 205 = test: Antiproliferative activity against human COLO 205 cells assessed as cell growth at 0.00000001 M incubated for 48 hrs by SRB assay relative to control; assay type: functional; settings: dose 10 nM, read-out: Activity; in short: as §1
SF-268 [2] = test: Antiproliferative activity against human SF-268 cells assessed as cell growth at 0.00001 M incubated for 48 hrs by SRB assay relative to control; assay type: functional; settings: read-out: Activity
Hs-578T = test: Growth inhibition against human Hs-578T cells incubated for 48 hrs by sulforhodamine B assay; assay type: functional
RPMI-8226 [3] = test: Antiproliferative activity against human RPMI-8226 cells assessed as cell growth at 0.000001 M incubated for 48 hrs by SRB assay relative to control; assay type: functional; settings: read-out: Activity
HEK293 [4] = test: Cytotoxicity against human HEK293 cells assessed as reduction in cell viability at 0.0001 M incubated for 48 hrs by MTT colorimetric assay relative to control; assay type: toxicity, cell-based; settings: hek293, 48 h, 100 µM
SK-MEL-5 = test: Antiproliferative activity against human SK-MEL-5 cells assessed as cell growth at 0.0000001 M incubated for 48 hrs by SRB assay relative to control; assay type: functional; settings: dose 100 nM, read-out: Activity
A549 = test: Antiproliferative activity against human A549 cells assessed as cell growth at 0.0001 M incubated for 48 hrs by SRB assay relative to control; assay type: functional; settings: read-out: Activity; in short: as §1
SN12C = test: Antiproliferative activity against human SN12C cells assessed as cell growth at 0.0000001 M incubated for 48 hrs by SRB assay relative to control; assay type: functional; settings: dose 100 nM, read-out: Activity
NCI-H23 [5] = test: Antiproliferative activity against human NCI-H23 cells assessed as cell growth at 0.000001 M incubated for 48 hrs by SRB assay relative to control; assay type: functional; settings: read-out: Activity
Albumin = Albumin (Bos taurus, UniProt P02769); test: Binding affinity to bovine serum albumin assessed as binding constant by Stern-Volmer equation based fluorescence spectroscopic method; settings: cattle
Albumin, sequence (P02769 whole entry): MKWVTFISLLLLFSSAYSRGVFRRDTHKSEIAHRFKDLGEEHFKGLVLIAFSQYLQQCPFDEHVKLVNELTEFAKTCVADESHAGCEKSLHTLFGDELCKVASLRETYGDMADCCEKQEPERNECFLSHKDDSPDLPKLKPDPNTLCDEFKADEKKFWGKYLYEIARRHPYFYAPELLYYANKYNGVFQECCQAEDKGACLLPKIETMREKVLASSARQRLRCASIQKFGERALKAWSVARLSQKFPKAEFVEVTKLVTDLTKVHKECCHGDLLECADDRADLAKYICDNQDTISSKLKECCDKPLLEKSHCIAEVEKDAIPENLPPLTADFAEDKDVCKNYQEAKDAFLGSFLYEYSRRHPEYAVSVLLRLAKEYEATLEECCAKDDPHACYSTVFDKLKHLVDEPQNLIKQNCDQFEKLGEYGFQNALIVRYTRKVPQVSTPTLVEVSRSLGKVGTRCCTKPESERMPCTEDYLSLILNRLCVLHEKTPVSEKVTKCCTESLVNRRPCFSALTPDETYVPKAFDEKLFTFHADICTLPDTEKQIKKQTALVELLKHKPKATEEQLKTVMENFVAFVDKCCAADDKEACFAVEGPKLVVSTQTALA

HCT-116 [6] = test: Growth inhibition against human HCT-116 cells incubated for 48 hrs by sulforhodamine B assay; assay type: functional
HCT-116 [7] = test: Antiproliferative activity against human HCT-116 cells assessed as cell growth at 0.00000001 M incubated for 48 hrs by SRB assay relative to control; assay type: functional; settings: dose 10 nM, read-out: Activity
In short: (§2)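 NCI-60 five-dose screen (10^-4 to 10^-8 M). Cells grown in RPMI 1640 with 5% FBS and 2 mM L-glutamine, plated at 5,000-40,000 cells/well and preincubated 24 h. Drug given from DMSO stock, then 48 h at 37 °C, 5% CO2. For adherent lines, cells fixed with cold TCA, SRB-stained and read at 515 nm. Percent growth taken against time-zero and untreated control.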

HOP-92 = test: Antiproliferative activity against human HOP-92 cells assessed as cell growth at 0.0001 M incubated for 48 hrs by SRB assay relative to control; assay type: functional; settings: read-out: Activity; in short: as §2
NCI-H23 [8] = test: Growth inhibition against human NCI-H23 cells assessed as total growth inhibitory concentration incubated for 48 hrs by sulforhodamine B assay; assay type: functional
SF-268 [9] = test: Antiproliferative activity against human SF-268 cells assessed as cell growth at 0.0001 M incubated for 48 hrs by SRB assay relative to control; assay type: functional; settings: read-out: Activity
UACC-257 = test: Growth inhibition against human UACC-257 cells incubated for 48 hrs by sulforhodamine B assay; assay type: functional
SK-MEL-2 = test: Antiproliferative activity against human SK-MEL-2 cells assessed as cell growth at 0.00000001 M incubated for 48 hrs by SRB assay relative to control; assay type: functional; settings: dose 10 nM, read-out: Activity
MDA-MB-435 = test: Antiproliferative activity against human MDA-MB-435 cells assessed as cell growth at 0.0000001 M incubated for 48 hrs by SRB assay relative to control; assay type: functional; settings: dose 100 nM, read-out: Activity
HEK293 [10] = test: Cytotoxicity against human HEK293 cells assessed as reduction in cell viability at 0.000001 M incubated for 48 hrs by MTT colorimetric assay relative to control; assay type: toxicity, cell-based; settings: hek293, 48 h, 1 µM
A498 = test: Growth inhibition against human A498 cells assessed as total growth inhibitory concentration incubated for 48 hrs by sulforhodamine B assay; assay type: functional
EKVX = test: Antiproliferative activity against human EKVX cells assessed as cell growth at 0.0000001 M incubated for 48 hrs by SRB assay relative to control; assay type: functional; settings: dose 100 nM, read-out: Activity; in short: as §2
SF-539 = test: Antiproliferative activity against human SF-539 cells assessed as cell growth at 0.0001 M incubated for 48 hrs by SRB assay relative to control; assay type: functional; settings: read-out: Activity
BT-549 [11] = test: Antiproliferative activity against human BT-549 cells assessed as cell growth at 0.000001 M incubated for 48 hrs by SRB assay relative to control; assay type: functional; settings: read-out: Activity; in short: as §1
U-251 = test: Antiproliferative activity against human U-251 cells assessed as cell growth at 0.00001 M incubated for 48 hrs by SRB assay relative to control; assay type: functional; settings: read-out: Activity
RPMI-8226 [12] = test: Antiproliferative activity against human RPMI-8226 cells assessed as cell growth at 0.00001 M incubated for 48 hrs by SRB assay relative to control; assay type: functional; settings: read-out: Activity
DU-145 = test: Antiproliferative activity against human DU-145 cells assessed as cell growth at 0.000001 M incubated for 48 hrs by SRB assay relative to control; assay type: functional; settings: read-out: Activity; in short: as §2
NCI-H23 [13] = test: Antiproliferative activity against human NCI-H23 cells assessed as cell growth at 0.00000001 M incubated for 48 hrs by SRB assay relative to control; assay type: functional; settings: dose 10 nM, read-out: Activity

| Structure (SMILES) | growth at 0.01 µM (OVCAR-3) [%] | growth at 1 µM (TK-10) [%] | growth at 0.01 µM (NCI/ADR-RES) [%] | growth at 100 µM (Malme-3M) [%] | growth at 0.01 µM (SNB-75) [%] | growth at 100 µM (BT-549 [1]) [%] | growth at 0.1 µM (SK-MEL-28) [%] | growth at 0.01 µM (COLO 205) [%] | growth at 10 µM (SF-268 [2]) [%] | GI50 (Hs-578T) [nM] | growth at 1 µM (RPMI-8226 [3]) [%] | Activity (HEK293 [4]) [%] | growth at 0.1 µM (SK-MEL-5) [%] | growth at 100 µM (A549) [%] | growth at 0.1 µM (SN12C) [%] | growth at 1 µM (NCI-H23 [5]) [%] | Kb (Albumin) | GI50 (HCT-116 [6]) [nM] | growth at 0.01 µM (HCT-116 [7]) [%] | growth at 100 µM (HOP-92) [%] | further results |
| --- | --- | --- | --- | --- | --- | --- | --- | --- | --- | --- | --- | --- | --- | --- | --- | --- | --- | --- | --- | --- | --- |
| COc1ccc(-c2cn3ccnc3c(-c3ccc4ncn(C5CCCCC5)c4c3)n2)cc1 | 100 | 84 | 100 | 49 | 78 | -6 | 95 | 96 | 25 | 1160 | 86 | 19.05 | 100 | 16 | 100 | 68 | 4.68 10^5/M | 399 | 95 | 9 | TGI (NCI-H23 [8]): > 100000 nM; growth at 100 µM (SF-268 [9]): 29%; GI50 (UACC-257): > 100000 nM; growth at 0.01 µM (SK-MEL-2): 96%; growth at 0.1 µM (MDA-MB-435): 92%; Activity (HEK293 [10]): 15.07%; TGI (A498): > 100000 nM; growth at 0.1 µM (EKVX): 89%; growth at 100 µM (SF-539): -19%; growth at 1 µM (BT-549 [11]): 26%; growth at 10 µM (U-251): 14%; growth at 10 µM (RPMI-8226 [12]): 10%; growth at 1 µM (DU-145): 51%; growth at 0.01 µM (NCI-H23 [13]): 97% |
| c1ccc(Cn2cnc3ccc(-c4nc(-c5ccc6c(c5)ncn6C5CCCCC5)cn5ccnc45)cc32)cc1 | 101 | 97 | 100 | 23 | 81 | -68 | 96 | 95 | 2 | 2710 | 55 | 18.05 | 106 | -40 | 101 | 86 | 1.08 10^5/M | 1070 | 89 | -80 | TGI (NCI-H23 [8]): 4490 nM; growth at 100 µM (SF-268 [9]): 5%; GI50 (UACC-257): 2240 nM; growth at 0.01 µM (SK-MEL-2): 94%; growth at 0.1 µM (MDA-MB-435): 98%; Activity (HEK293 [10]): 14.11%; TGI (A498): 3570 nM; growth at 0.1 µM (EKVX): 91%; growth at 100 µM (SF-539): -38%; growth at 1 µM (BT-549 [11]): 62%; growth at 10 µM (U-251): -27%; growth at 10 µM (RPMI-8226 [12]): -29%; growth at 1 µM (DU-145): 93%; growth at 0.01 µM (NCI-H23 [13]): 94% |
